Results: ChEMBL document CHEMBL3817734, “Structure-activity relationships of vanillic acid ester analogs in inhibitory effect of antigen-mediated degranulation in rat basophilic leukemia RBL-2H3 cells” (Bioorg Med Chem Lett, 2016)
The source made the active and inactive calls. The rule behind the calls is not given here.

Tests used:
RBL-2H3 [1] = assay: Anti-allergic activity in RBL2H3 cells assessed as inhibition of anti-DNP-IgE-induced degranulation at 30 to 300 uM incubated for 20 mins followed by DNP-labeled human serum albumin addition measured after 1 hr by beta-hexosaminidase release assay; format: functional, cell-based; settings: Rattus norvegicus
Method in brief: (§1)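 DNP-IgE-sensitized RBL-2H3 cells were pretreated with test samples for 20 min, with 75 μM oxatomide as positive control, then stimulated with DNP-HSA for 1 h. Degranulation was read as β-hexosaminidase release. Compounds were dissolved in culture medium containing cyclodextrin (CD). Data are the mean of three independent cultures ± SD, compared with control by Dunnett's test.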

RBL-2H3 [2] = assay: Anti-allergic activity in RBL2H3 cells assessed as inhibition of anti-DNP-IgE-induced degranulation incubated for 20 mins followed by DNP-labeled human serum albumin addition measured after 1 hr by beta-hexosaminidase release assay; format: functional, cell-based; settings: Rattus norvegicus; method in brief: as §1
RBL-2H3 [3] = assay: Anti-allergic activity in RBL2H3 cells assessed as inhibition of anti-DNP-IgE-induced degranulation at 1000 uM incubated for 20 mins followed by DNP-labeled human serum albumin addition measured after 1 hr by beta-hexosaminidase release assay; format: functional, cell-based; settings: Rattus norvegicus; method in brief: as §1
[4] = Drug metabolism in RBL2H3 cells assessed as esterase-mediated vanillic acid formation; format: ADME, cell-based; settings: rat, rbl-2h3
[5] = Cytotoxicity in RBL2H3 cells; format: cell-based; settings: rat, rbl-2h3
[6] = Solubility of compound in water; format: physicochemical; settings: buffer
[7] = Drug metabolism in RBL2H3 cells assessed as esterase-mediated butanol formation; format: ADME, cell-based; settings: rat, rbl-2h3
[8] = Increase in anti-DNP-IgE-induced degranulation in RBL2H3 cells incubated for 20 mins followed by DNP-labeled human serum albumin addition measured after 1 hr by beta-hexosaminidase release assay; format: cell-based; settings: rat, rbl-2h3, 1 h; method in brief: as §1
[9] = Drug level in RBL2H3 cells treated with ferulic acid; format: ADME, cell-based; settings: rat, rbl-2h3
RBL-2H3 [10] = assay: Anti-allergic activity in RBL2H3 cells assessed as inhibition of anti-DNP-IgE-induced degranulation at 100 to 1000 uM incubated for 20 mins followed by DNP-labeled human serum albumin addition measured after 1 hr by beta-hexosaminidase release assay; format: functional, cell-based; settings: Rattus norvegicus; method in brief: as §1
[11] = Drug metabolism in RBL2H3 cells assessed as vanillin and vanillic acid formation; format: ADME, cell-based; settings: rat, rbl-2h3
[12] = Drug level in RBL2H3 cells treated with butyl vanillate assessed as esterase-mediated compound formation; format: ADME, cell-based; settings: rat, rbl-2h3

Structure (SMILES): CCCOC(=O)Cc1ccc(O)c(OC)c1
- inhibition (RBL-2H3 [1]): inactive

Structure (SMILES): COc1cc(C(=O)OC(C)C)ccc1O
- IC50 (RBL-2H3 [2]): 415 µM

Structure (SMILES): CCCOC(=O)c1ccc(O)c(OC)c1
- IC50 (RBL-2H3 [2]): 294 µM

Structure (SMILES): COC(=O)c1ccc(O)c(OC)c1 [METHYL VANILLATE]
- IC50 (RBL-2H3 [2]): 640 µM
- inhibition (RBL-2H3 [3]): Active

Structure (SMILES): CCCCOC(=O)c1ccccc1
- inhibition (RBL-2H3 [1]): inactive

Structure (SMILES): CCCCOC(=O)c1cccc(O)c1
- inhibition (RBL-2H3 [1]): Active

Structure (SMILES): CCCCOC(=O)c1ccc(O)c(OC)c1
- Drug metabolism [4]: metabolite_detected
- Activity [5]: Non-toxic
- IC50 (RBL-2H3 [2]): 198 µM
- solubility [6]: soluble
- Drug metabolism [7]: metabolite_detected

Structure (SMILES): CCCCCCCCOC(=O)c1ccc(O)c(OC)c1
- Activity [8]: Toxic
- Activity [5]: Toxic

Structure (SMILES): COc1cc(C=O)ccc1O [VANILLIN]
- Drug metabolism [9]: metabolite_detected
- inhibition (RBL-2H3 [10]): inactive

Structure (SMILES): CCCCOC(=O)c1ccc(OC)cc1
- inhibition (RBL-2H3 [1]): inactive

Structure (SMILES): COc1cc(/C=C/C(=O)O)ccc1O [FERULATE]
- Drug metabolism [11]: metabolite_detected
- inhibition (RBL-2H3 [2]): Active

Structure (SMILES): CCCCOC(=O)c1ccc(O)cc1
- inhibition (RBL-2H3 [1]): Active

Structure (SMILES): COc1cc(C(=O)O)ccc1O [VANILLIC ACID]
- Drug metabolism [9]: metabolite_detected
- Drug metabolism [12]: metabolite_detected
- inhibition (RBL-2H3 [10]): inactive

Structure (SMILES): CCOC(=O)CCc1ccc(O)c(OC)c1
- inhibition (RBL-2H3 [1]): inactive

Structure (SMILES): CCCCOC(=O)c1cccc(OC)c1
- inhibition (RBL-2H3 [1]): inactive

Structure (SMILES): CCCCOC(=O)c1ccc(OC)c(O)c1
- inhibition (RBL-2H3 [1]): Active
